Assay results published in ChEMBL document CHEMBL3227917, “Structure-activity relationships of dimeric Catharanthus alkaloids. 2. Experimental antitumor activities of N-substituted deacetylvinblastine amide (vindesine) sulfates” (J Med Chem, 1979).

Experiments:
CHO [1] = experiment: Mitotic arrest in CHO cells assessed as increase in cell accumulation at 2 ug/ml; type: functional, Cricetulus griseus
In short: (§1)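 Chinese hamster ovary cells in tissue culture, scored for mitotic arrest as increase in cells in mitotic arrest over control: +++, 40–50%; ++, 15–40%; +, 10–15%; ±, 7–10%; –, 3–7%. Cytotoxicity noted separately.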

CHO [2] = experiment: Mitotic arrest in CHO cells assessed as increase in cell accumulation at 0.2 ug/ml; type: functional, Cricetulus griseus; in short: as §1
[3] = Antitumor activity against mouse P1534 cells allografted in DBA2 mouse assessed as tumor growth inhibition at 0.10 mg/kg, ip administered daily for 8 to 10 days; type: functional; conditions: route intraperitoneal, read-out: TGI
In short: (§2)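 P1534(J) leukemia implanted sc in DBA2 mice; sulfate salts dosed ip daily for 8–10 days. Growth inhibition scored –, 0–25%; +, 26–50%; ++, 51–75%; +++, 76–100%; T, lethal to ≥5 of 10 animals per group. Average of one or more tests.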

P388/VCR [4] = experiment: Antitumor activity against mouse P388/VCR cells allografted in CD2F1 mouse assessed as increase in host lifespan at 0.60 mg/kg, ip administered on days 1, 5 and 9; type: functional; conditions: dose 0.6 mg/kg; route intraperitoneal
In short: (§3)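 Groups of eight male CD2F1 mice bearing P388 leukemia, run at NCI. Sulfate salts given ip on days 1, 5 and 9. Read-out is percent increase in lifespan.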

P388/VCR [5] = experiment: Antitumor activity against mouse P388/VCR cells allografted in B6D2F1 mouse assessed as increase in host lifespan at 1.20 mg/kg, ip administered on days 1, 5 and 9; type: functional; conditions: dose 1.2 mg/kg; route intraperitoneal
In short: (§4)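 P388/VCR leukemia in groups of 10 B6D2F1 mice, run at Lilly using the cell strain received from NCI. Sulfate salts given ip on days 1, 5 and 9. Read-out is percent increase in lifespan.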

[6] = Antitumor activity against mouse P388/VCR/I/63 cells allografted in Dublin-CDF1 mouse assessed as day of host death at 1.5 mg/kg, ip administered on days 1, 5 and 9 (reference value: 10 days); type: functional; conditions: route intraperitoneal
P388/S [7] = experiment: Antitumor activity against mouse P388/S cells allografted in CD2F1 mouse assessed as increase in host lifespan at 1.67 mg/kg, ip administered on days 1, 5 and 9; type: functional; conditions: route intraperitoneal; in short: as §3
P388/VCR [8] = experiment: Antitumor activity against mouse P388/VCR cells allografted in B6D2F1 mouse assessed as increase in host lifespan at 0.90 mg/kg, ip administered on days 1, 5 and 9; type: functional; conditions: dose 0.9 mg/kg; route intraperitoneal; in short: as §4
[9] = Antitumor activity against mouse P1534 cells allografted in DBA2 mouse assessed as tumor growth inhibition at 0.25 mg/kg, ip administered daily for 8 to 10 days; type: functional; conditions: route intraperitoneal, read-out: TGI; in short: as §2
[10] = Antitumor activity against mouse P1534 cells allografted in DBA2 mouse assessed as tumor growth inhibition at 0.20 mg/kg, ip administered daily for 8 to 10 days; type: functional; conditions: route intraperitoneal, read-out: TGI; in short: as §2
P388/S [11] = experiment: Antitumor activity against mouse P388/S cells allografted in CD2F1 mouse assessed as increase in host lifespan at 1.00 mg/kg, ip administered on days 1, 5 and 9; type: functional; conditions: route intraperitoneal; in short: as §3
P388/S [12] = experiment: Antitumor activity against mouse P388/S cells allografted in CD2F1 mouse assessed as increase in host lifespan at 0.36 mg/kg, ip administered on days 1, 5 and 9; type: functional; conditions: route intraperitoneal; in short: as §3
P388/S [13] = experiment: Antitumor activity against mouse P388/S cells allografted in CD2F1 mouse assessed as increase in host lifespan at 0.60 mg/kg, ip administered on days 1, 5 and 9; type: functional; conditions: dose 0.6 mg/kg; route intraperitoneal; in short: as §3
[14] = Toxicity in iv dosed mouse assessed as lethality; type: organism-based; conditions: in vivo
P388/VCR [15] = experiment: Antitumor activity against mouse P388/VCR cells allografted in CD2F1 mouse assessed as increase in host lifespan at 0.36 mg/kg, ip administered on days 1, 5 and 9; type: functional; conditions: route intraperitoneal; in short: as §3
CHO [16] = experiment: Cytotoxicity against CHO cells at 0.02 ug/ml; type: cell-based, Cricetulus griseus; conditions: chinese hamster; in short: as §1
P388/VCR [17] = experiment: Antitumor activity against mouse P388/VCR cells allografted in B6D2F1 mouse assessed as increase in host lifespan at 0.60 mg/kg, ip administered on days 1, 5 and 9; type: functional; conditions: dose 0.6 mg/kg; route intraperitoneal; in short: as §4
[18] = Antitumor activity against mouse P388/VCR/I/63 cells allografted in Dublin-CDF1 mouse assessed as increase in host lifespan at 1.5 mg/kg, ip administered on days 1, 5 and 9; type: functional; conditions: route intraperitoneal
CHO [19] = experiment: Mitotic arrest in CHO cells assessed as increase in cell accumulation at 0.02 ug/ml; type: functional, Cricetulus griseus; in short: as §1
P388/VCR [20] = experiment: Antitumor activity against mouse P388/VCR cells allografted in CD2F1 mouse assessed as increase in host lifespan at 1.00 mg/kg, ip administered on days 1, 5 and 9; type: functional; conditions: route intraperitoneal; in short: as §3
CHO [21] = experiment: Mitotic arrest in CHO cells assessed as increase in cell accumulation at 0.002 ug/ml; type: functional, Cricetulus griseus; in short: as §1
Mus musculus [22] = experiment: Toxicity in CD2F1 mouse allografted with mouse P388/VCR cells at 1.67 mg/kg, ip administered on days 1, 5 and 9; type: organism-based; set-up: dose 1.67 mg/kg, route intraperitoneal; conditions: in vivo
[23] = Antitumor activity against mouse Ridgway osteogenic sarcoma allografted in AKR mouse assessed as tumor growth inhibition at 0.40 mg/kg, ip administered daily for 8 to 10 days compound treatment commenced 8 days after tumor implantation; type: functional; conditions: route intraperitoneal, read-out: TGI
[24] = Antitumor activity against mouse Gardner lymphosarcoma allografted in C3H mouse assessed as tumor growth inhibition at 0.20 mg/kg, ip administered daily for 8 to 10 days; type: functional; conditions: route intraperitoneal, read-out: TGI
In short: (§5)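 Gardner lymphosarcoma in C3H mice; sulfate salts unless noted, given ip daily for 8–10 days, treatment starting 8 days after tumor implantation. Tumor growth inhibition scored as –, 0–25%; +, 26–50%; ++, 51–75%; +++, 76–100%; T, lethal to ≥5 of 10 animals per group. Average of one or more tests.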

[25] = Antitumor activity against mouse Gardner lymphosarcoma allografted in C3H mouse assessed as tumor growth inhibition at 0.10 mg/kg, ip administered daily for 8 to 10 days; type: functional; conditions: route intraperitoneal, read-out: TGI; in short: as §5
[26] = Antitumor activity against mouse Ridgway osteogenic sarcoma allografted in AKR mouse assessed as tumor growth inhibition at 0.10 mg/kg, ip administered daily for 8 to 10 days compound treatment commenced 8 days after tumor implantation; type: functional; conditions: route intraperitoneal, read-out: TGI
[27] = Antitumor activity against mouse Ridgway osteogenic sarcoma allografted in AKR mouse assessed as tumor growth inhibition at 0.20 mg/kg, ip administered daily for 8 to 10 days compound treatment commenced 8 days after tumor implantation; type: functional; conditions: route intraperitoneal, read-out: TGI
[28] = Antitumor activity against mouse Gardner lymphosarcoma allografted in C3H mouse assessed as tumor growth inhibition at 0.05 mg/kg, ip administered daily for 8 to 10 days; type: functional; conditions: route intraperitoneal, read-out: TGI; in short: as §5
[29] = Antitumor activity against mouse Ridgway osteogenic sarcoma allografted in AKR mouse assessed as tumor growth inhibition at 0.30 mg/kg, ip administered daily for 8 to 10 days compound treatment commenced 8 days after tumor implantation; type: functional; conditions: route intraperitoneal, read-out: TGI
[30] = Antitumor activity against mouse Gardner lymphosarcoma allografted in C3H mouse assessed as tumor growth inhibition at 0.40 mg/kg, ip administered daily for 8 to 10 days; type: functional; conditions: route intraperitoneal, read-out: TGI; in short: as §5
[31] = Antitumor activity against mouse Gardner lymphosarcoma allografted in C3H mouse assessed as tumor growth inhibition at 0.30 mg/kg, ip administered daily for 8 to 10 days; type: functional; conditions: route intraperitoneal, read-out: TGI; in short: as §5
[32] = Antitumor activity against mouse Ridgway osteogenic sarcoma allografted in AKR mouse assessed as tumor growth inhibition at 0.05 mg/kg, ip administered daily for 8 to 10 days compound treatment commenced 8 days after tumor implantation; type: functional; conditions: route intraperitoneal, read-out: TGI
Mus musculus [33] = experiment: Toxicity in C3H mouse allografted with mouse Gardner lymphosarcoma assessed as lethality at 0.5 mg/kg, ip administered daily for 8 to 10 days; type: organism-based; set-up: dose 0.5 mg/kg, route intraperitoneal; conditions: in vivo
In short: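 Tumor-bearing mice given sulfate salts ip daily for 8–10 days; values are the average of one or more tests. Toxic means lethal to ≥5 of 10 animals per group.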

Mus musculus [34] = experiment: Toxicity in mouse assessed as body weight at 0.5 mg/kg, ip administered twice per week for 4 weeks, then three doses per week for 3 weeks and finally six doses per week for 2 weeks measured at week 9 (reference value: 18.5 +/- 0.5 gms); conditions: in vivo

CC[C@]1(O)C[C@@H]2C[C@](C(=O)OC)(c3cc4c(cc3OC)N(C)[C@H]3[C@@](O)(C(N)=O)[C@H](O)[C@]5(CC)C=CCN6CC[C@]43[C@@H]65)c3[nH]c4ccccc4c3CC[N+]([O-])(C2)C1
Activity (CHO [1]): 15% | Activity (CHO [2]): 7%

CC[C@]1(O)C[C@H]2CN(CCc3c([nH]c4ccccc34)[C@@](C(=O)OC)(c3cc4c(cc3OC)N(C=O)[C@H]3[C@@](O)(C(=O)OC)[C@H](OC(C)=O)[C@]5(CC)C=CCN6CC[C@]43[C@@H]65)C2)C1.O=S(=O)(O)O [VINCRISTINE SULFATE]
inhibition in vivo at 0.1 mg/kg [3]: 51% | Activity (P388/VCR [4]): 0% | Activity (P388/VCR [5]): 0% | Activity [6]: 15 days | Activity (P388/S [7]): 96% | Activity (P388/VCR [8]): 0% | inhibition in vivo at 0.25 mg/kg [9]: 76% | inhibition in vivo at 0.2 mg/kg [10]: 76% | Activity (P388/S [11]): 138% | Activity (P388/S [12]): 83% | Activity (P388/S [13]): 83% | LD50 [14]: 2.1 mg/kg | Activity (P388/VCR [15]): 0% | Activity (CHO [16]): Toxic | Activity (P388/VCR [17]): 5% | Activity [18]: 50% | Activity (CHO [19]): 40% | Activity (P388/VCR [20]): 0% | Activity (CHO [21]): 10% | Activity (Mus musculus [22]): Toxic

CC[C@]1(O)C[C@H]2CN(CCc3c([nH]c4ccccc34)[C@@](C(=O)OC)(c3cc4c(cc3OC)N(C)[C@H]3[C@@](O)(C(=O)NC)[C@H](O)[C@]5(CC)C=CCN6CC[C@]43[C@@H]65)C2)C1.O=S(=O)(O)O
inhibition in vivo at 0.4 mg/kg [23]: 76% | inhibition in vivo at 0.2 mg/kg [24]: 76% | inhibition in vivo at 0.1 mg/kg [25]: 0% | inhibition in vivo at 0.1 mg/kg [26]: 0% | inhibition in vivo at 0.25 mg/kg [9]: 76% | inhibition in vivo at 0.2 mg/kg [27]: 51% | inhibition in vivo at 0.05 mg/kg [28]: 0% | inhibition in vivo at 0.3 mg/kg [29]: 76% | inhibition in vivo at 0.4 mg/kg [30]: 76% | inhibition in vivo at 0.3 mg/kg [31]: 76% | Activity (CHO [19]): 15% | Activity (CHO [21]): 3% | inhibition in vivo at 0.05 mg/kg [32]: 0% | Activity (Mus musculus [33]): Toxic | Activity (Mus musculus [34]): 24.6 g
